Tests used:
[1] = molecular target: T1, 5-hydroxytryptamine receptor 1A (Rattus norvegicus) (UniProt P19327); experiment: Effect on 5-hydroxytryptamine 1A receptor mediated inhibition of VIP-stimulated cAMP production at dose of 0.05 uM; format: functional; conditions: values are per cent of control
T1 sequence (whole entry): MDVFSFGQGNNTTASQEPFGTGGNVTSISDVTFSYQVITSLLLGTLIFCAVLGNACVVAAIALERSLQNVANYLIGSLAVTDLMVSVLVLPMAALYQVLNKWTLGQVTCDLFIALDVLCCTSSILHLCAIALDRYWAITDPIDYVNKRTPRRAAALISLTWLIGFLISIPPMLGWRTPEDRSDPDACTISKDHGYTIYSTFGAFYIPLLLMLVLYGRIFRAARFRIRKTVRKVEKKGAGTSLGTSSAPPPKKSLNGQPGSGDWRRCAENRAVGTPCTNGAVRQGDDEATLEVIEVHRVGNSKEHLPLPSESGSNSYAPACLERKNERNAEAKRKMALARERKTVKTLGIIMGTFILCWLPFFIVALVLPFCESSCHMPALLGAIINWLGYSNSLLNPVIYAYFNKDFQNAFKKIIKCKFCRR
Outline: (§1)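 GH4ZD10 cells expressing rat 5-HT1A receptors, detached with EDTA-supplemented Ca/Mg-free EBSS and resuspended in Ham's F10 with 0.01% ascorbic acid and 0.1 mM IBMX. Preincubated 1 h at 37 °C, then 0.8-1.5×10^6 cells/mL incubated 20 min at 37 °C with VIP (39 nM final) plus compounds. Duplicate samples stopped by boiling. cAMP measured in triplicate by protein-binding assay. Results are given as % of the VIP-stimulated response.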

[2] = molecular target: T1, 5-hydroxytryptamine receptor 1A (Rattus norvegicus); experiment: Effect on 5-hydroxytryptamine 1A receptor mediated inhibition of VIP-stimulated cAMP production at dose of 10 uM+ 10 uM 5-HT.; format: functional; conditions: values are per cent of control; outline: as §1
[3] = molecular target: T1, 5-hydroxytryptamine receptor 1A (Rattus norvegicus); experiment: Effect on 5-hydroxytryptamine 1A receptor mediated inhibition of VIP-stimulated cAMP production at dose of 1 uM; format: functional; conditions: values are per cent of control
Outline: (§2)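 GH4ZD10 cells expressing rat 5-HT1A receptors were detached with EBSS plus 1 mM EDTA and resuspended to ~1×10^7 cells/mL in Ham's F10 with 0.01% ascorbic acid and 0.1 mM IBMX. After 1 h preincubation at 37 °C they were diluted to 0.8-1.5×10^6 cells/mL, then incubated 20 min at 37 °C with VIP (39 nM final) plus compound, alone or with 5-HT, in duplicate. The reaction was stopped by boiling. cAMP was measured in triplicate by protein-binding assay and expressed as % of the VIP-stimulated response.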

[4] = molecular target: T2, 5-hydroxytryptamine receptor 1A (Rattus norvegicus, UniProt P19327); experiment: Binding affinity against rat hippocampal 5-hydroxytryptamine 1A (5-HT1A) receptor determined using [3H]8-OH-DPAT as radioligand; format: tissue-based, Hippocampus
T2 sequence (P19327 whole entry): T1 sequence (whole entry)

[5] = molecular target: T1, 5-hydroxytryptamine receptor 1A (Rattus norvegicus); experiment: Effect on 5-hydroxytryptamine 1A receptor mediated inhibition of VIP-stimulated cAMP production at dose of 10 uM; format: functional; conditions: values are per cent of control; outline: as §2
[6] = molecular target: T1, 5-hydroxytryptamine receptor 1A (Rattus norvegicus); experiment: Effect on 5-hydroxytryptamine 1A receptor mediated inhibition of VIP-stimulated cAMP production at dose of 1 uM+ 1 uM 5-HT.; format: functional; conditions: values are per cent of control; outline: as §1
[7] = molecular target: T1, 5-hydroxytryptamine receptor 1A (Rattus norvegicus); experiment: Effect on 5-hydroxytryptamine 1A receptor mediated inhibition of VIP-stimulated cAMP production at dose of 0.1 uM + 1 uM 5-HT.; format: functional; conditions: values are per cent of control; outline: as §2
[8] = molecular target: T1, 5-hydroxytryptamine receptor 1A (Rattus norvegicus); experiment: Effect on 5-hydroxytryptamine 1A receptor mediated inhibition of VIP-stimulated cAMP production at dose of 50 uM+ 50 uM 5-HT.; format: functional; conditions: values are per cent of control; outline: as §1
[9] = molecular target: T1, 5-hydroxytryptamine receptor 1A (Rattus norvegicus); experiment: Effect on 5-hydroxytryptamine 1A receptor mediated inhibition of VIP-stimulated cAMP production at dose of 50 uM; format: functional; conditions: values are per cent of control; outline: as §1
[10] = molecular target: T1, 5-hydroxytryptamine receptor 1A (Rattus norvegicus); conditions: 0.05 uM
[11] = molecular target: T1, 5-hydroxytryptamine receptor 1A (Rattus norvegicus); experiment: Effect on 5-hydroxytryptamine 1A receptor mediated inhibition of VIP-stimulated cAMP production at dose of 1 uM+ 50 uM 5-HT.; format: functional; conditions: values are per cent of control; outline: as §1

Row | SMILES | response, % of control [1] | response, % of control [2] | response, % of control [3] | Ki [4] | response, % of control [5] | response, % of control [6] | response, % of control [7] | response, % of control [8] | response, % of control [9] | response, % of control [10] | response, % of control [11]
1 | CCCN(CCCCN1C(=O)CC2(CCCC2)CC1=O)[C@H]1CCc2c(F)ccc(C(C)=O)c2C1 | 104% | 102% | 97% | 13.9 nM | 109% | 91% | 70% | 91% | 93% |  | 
2 | CCCN(CCCCN1C(=O)CC2(CCCC2)CC1=O)[C@H]1CCc2c(F)ccc(OC)c2C1 |  |  | 79% | 4.9 nM |  |  | 50% |  | 39% | 87% | 41%
